Source: ChEMBL document CHEMBL4406880, “Design, synthesis, and bioactivity of dihydropyrimidine derivatives as kinesin spindle protein inhibitors” (Bioorg Med Chem, 2019)

Tests used:
Format in all cases: functional
SR = experiment: Growth inhibition of human SR cells assessed as growth percentage at 10 uM incubated for 48 hrs by sulforhodamine B assay relative to control; details: read-out: Activity
Method in brief: (§1)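 NCI-60 single-dose screen. Cells were grown in RPMI 1640 with 5% FBS and 2 mM L-glutamine and plated at 5,000–40,000 cells/well. After an overnight preincubation at 37 °C in 5% CO2, compound was added at a final 10 µM from a DMSO stock, with DMSO/PBS controls. After 48 h, cells were TCA-fixed and stained with 0.4% SRB, and absorbance was read at 515 nm. Growth is given as a percentage of untreated control.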

LOX IMVI = experiment: Growth inhibition of human LOXIMVI cells assessed as growth percentage at 10 uM incubated for 48 hrs by sulforhodamine B assay relative to control; details: read-out: Activity
Method in brief: (§2)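 NCI-60 one-dose screen. Cells in RPMI 1640 with 5% FBS and 2 mM L-glutamine, seeded at 5,000–40,000 cells/well according to doubling time, and preincubated overnight at 37 °C, 5% CO2. A time-zero plate was TCA-fixed at drug addition. Compound from DMSO stock, final 10 µM, 48 h; DMSO vehicle controls. Fixation with TCA, 10% final (16% for suspension cells). SRB stain, Tris solubilization, A515. Result given as % growth versus untreated cells.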

Hs-578T = experiment: Growth inhibition of human Hs 578T cells assessed as growth percentage at 10 uM incubated for 48 hrs by sulforhodamine B assay relative to control; details: read-out: Activity; method in brief: as §2
SK-MEL-5 = experiment: Growth inhibition of human SK-MEL-5 cells assessed as growth percentage at 10 uM incubated for 48 hrs by sulforhodamine B assay relative to control; details: SK-MEL-5, 48 h, read-out: Activity; method in brief: as §1
786-0 = experiment: Growth inhibition of human 786-0 cells assessed as growth percentage at 10 uM incubated for 48 hrs by sulforhodamine B assay relative to control; details: 786-0, 48 h, read-out: Activity
Method in brief: (§3)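 NCI-60 one-dose screen: cells in RPMI 1640 with 5% FBS and 2 mM L-glutamine, plated at 5,000–40,000 cells/well and preincubated 24 h at 37 °C, 5% CO2. Compound is added from a DMSO stock to a final 10 µM and incubated 48 h. Cells are TCA-fixed and stained with sulforhodamine B, read at 515 nm. Output is % growth versus untreated control, with a time-zero plate.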

TK-10 = experiment: Growth inhibition of human TK10 cells assessed as growth percentage at 10 uM incubated for 48 hrs by sulforhodamine B assay relative to control; details: TK-10, 48 h, read-out: Activity; method in brief: as §1
UACC-257 = experiment: Growth inhibition of human UACC257 cells assessed as growth percentage at 10 uM incubated for 48 hrs by sulforhodamine B assay relative to control; details: UACC-257, 48 h, read-out: Activity; method in brief: as §1
SNB-19 = experiment: Growth inhibition of human SNB19 cells assessed as growth percentage at 10 uM incubated for 48 hrs by sulforhodamine B assay relative to control; details: SNB-19, 48 h, read-out: Activity; method in brief: as §1
RXF 393 = experiment: Growth inhibition of human RXF393 cells assessed as growth percentage at 10 uM incubated for 48 hrs by sulforhodamine B assay relative to control; details: RXF 393, 48 h, read-out: Activity; method in brief: as §1
SNB-75 = experiment: Growth inhibition of human SNB75 cells assessed as growth percentage at 10 uM incubated for 48 hrs by sulforhodamine B assay relative to control; details: SNB-75, 48 h, read-out: Activity; method in brief: as §1
M14 = experiment: Growth inhibition of human M14 cells assessed as growth percentage at 10 uM incubated for 48 hrs by sulforhodamine B assay relative to control; details: M14, 48 h, read-out: Activity; method in brief: as §2
BT-549 = experiment: Growth inhibition of human BT549 cells assessed as growth percentage at 10 uM incubated for 48 hrs by sulforhodamine B assay relative to control; details: BT-549, 48 h, read-out: Activity; method in brief: as §3
DU-145 = experiment: Growth inhibition of human DU145 cells assessed as growth percentage at 10 uM incubated for 48 hrs by sulforhodamine B assay relative to control; details: DU-145, 48 h, read-out: Activity; method in brief: as §3
COLO 205 = experiment: Growth inhibition of human COLO205 cells assessed as growth percentage at 10 uM incubated for 48 hrs by sulforhodamine B assay relative to control; details: COLO 205, 48 h, read-out: Activity; method in brief: as §3
T47D = experiment: Growth inhibition of human T47D cells assessed as growth percentage at 10 uM incubated for 48 hrs by sulforhodamine B assay relative to control; details: read-out: Activity; method in brief: as §1
SF-268 = experiment: Growth inhibition of human SF268 cells assessed as growth percentage at 10 uM incubated for 48 hrs by sulforhodamine B assay relative to control; details: SF-268, 48 h, read-out: Activity; method in brief: as §1
SF-539 = experiment: Growth inhibition of human SF539 cells assessed as growth percentage at 10 uM incubated for 48 hrs by sulforhodamine B assay relative to control; details: SF-539, 48 h, read-out: Activity; method in brief: as §1
MDA-MB-468 = experiment: Growth inhibition of human MDA-MB-468 cells assessed as growth percentage at 10 uM incubated for 48 hrs by sulforhodamine B assay relative to control; details: MDA-MB-468, 48 h, read-out: Activity; method in brief: as §2
UO-31 = experiment: Growth inhibition of human UO31 cells assessed as growth percentage at 10 uM incubated for 48 hrs by sulforhodamine B assay relative to control; details: UO-31, 48 h, read-out: Activity; method in brief: as §1
NCI-H23 = experiment: Growth inhibition of human NCI-H23 cells assessed as growth percentage at 10 uM incubated for 48 hrs by sulforhodamine B assay relative to control; details: NCI-H23, 48 h, read-out: Activity; method in brief: as §2
SK-MEL-2 = experiment: Growth inhibition of human SK-MEL-2 cells assessed as growth percentage at 10 uM incubated for 48 hrs by sulforhodamine B assay relative to control; details: SK-MEL-2, 48 h, read-out: Activity; method in brief: as §1
HCC 2998 = experiment: Growth inhibition of human HCC2998 cells assessed as growth percentage at 10 uM incubated for 48 hrs by sulforhodamine B assay relative to control; details: HCC 2998, 48 h, read-out: Activity; method in brief: as §3
HL-60(TB) = experiment: Growth inhibition of human HL-60(TB) cells assessed as growth percentage at 10 uM incubated for 48 hrs by sulforhodamine B assay relative to control; details: HL-60, 48 h, read-out: Activity
Method in brief: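 NCI-60 single-dose screen. Cells in RPMI 1640 with 5% FBS and 2 mM L-glutamine are plated at 5,000–40,000 cells/well and preincubated overnight at 37 °C, 5% CO2. Compound is added from a DMSO stock at 10 µM final for 48 h. Cells are TCA-fixed (suspension cells 16% final) and stained with SRB. Absorbance is read at 515 nm, and percentage growth is calculated against untreated controls with a time-zero plate.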

MOLT-4 = experiment: Growth inhibition of human MOLT4 cells assessed as growth percentage at 10 uM incubated for 48 hrs by sulforhodamine B assay relative to control; details: MOLT-4, 48 h, read-out: Activity; method in brief: as §2

| SMILES | growth at 10 µM (SR) | growth at 10 µM (LOX IMVI) | growth at 10 µM (Hs-578T) | growth at 10 µM (SK-MEL-5) | growth at 10 µM (786-0) | growth at 10 µM (TK-10) | growth at 10 µM (UACC-257) | growth at 10 µM (SNB-19) | growth at 10 µM (RXF 393) | growth at 10 µM (SNB-75) | growth at 10 µM (M14) | growth at 10 µM (BT-549) | growth at 10 µM (DU-145) | growth at 10 µM (COLO 205) | growth at 10 µM (T47D) | growth at 10 µM (SF-268) | growth at 10 µM (SF-539) | growth at 10 µM (MDA-MB-468) | growth at 10 µM (UO-31) | growth at 10 µM (NCI-H23) | further results |
| --- | --- | --- | --- | --- | --- | --- | --- | --- | --- | --- | --- | --- | --- | --- | --- | --- | --- | --- | --- | --- | --- |
| CC(=O)C1=C(C)NC(=O)NC1c1ccc2c(c1)OCO2 (racemic) | 108% | 96.4% | 111% | 100% | 105% | 103% | 107% | 95.4% | 95.2% | 94.1% | 104% | 112% | 118% | 104% | 91.8% | 107% | 102% | 105% | 83.4% | 101% | growth at 10 µM (SK-MEL-2): 110%; growth at 10 µM (HCC 2998): 107%; growth at 10 µM (HL-60(TB)): 98.6%; growth at 10 µM (MOLT-4): 103% |
| CC1=C(C(=O)c2ccccc2)C(c2ccc3c(c2)OCO3)NC(=S)N1 (racemic) | 6.28% | 36.2% | 23.4% | 28.2% | 58.9% | 66% | 57.2% | 63.8% | 59.5% | -1.4% | 34.6% | 50.6% | 78.7% | 47.6% | 67.9% | 75.8% | 36.4% | 54.3% | 55.7% | 48% | growth at 10 µM (SK-MEL-2): 60.5%; growth at 10 µM (HCC 2998): 62.2%; growth at 10 µM (HL-60(TB)): 2.6%; growth at 10 µM (MOLT-4): 36.6% |
| CC(=O)C1=C(C)NC(=S)NC1c1ccc2c(c1)OCO2 (racemic) | 104% | 98.7% | 101% | 100% | 103% | 97.6% | 102% | 98.9% | 102% | 90.1% | 107% | 108% | 111% | 109% | 96.2% | 100% | 98.7% | 113% | 81% | 107% | growth at 10 µM (SK-MEL-2): 106%; growth at 10 µM (HCC 2998): 108%; growth at 10 µM (HL-60(TB)): 96.4%; growth at 10 µM (MOLT-4): 98.8% |
| CC1=C(C(=O)OCC(C)C)C(c2ccc3c(c2)OCO3)NC(=O)N1 (racemic) | 108% | 96.5% | 118% | 101% | 104% | 99.4% | 103% | 107% | 101% | 100% | 105% | 99.4% | 109% | 119% | 97.5% | 101% | 104% | 100% | 84.8% | 102% | growth at 10 µM (SK-MEL-2): 104%; growth at 10 µM (HCC 2998): 108%; growth at 10 µM (HL-60(TB)): 96%; growth at 10 µM (MOLT-4): 109% |
| COCCOC(=O)C1=C(C)NC(=O)NC1c1ccc2c(c1)OCO2 (racemic) | 105% | 98.6% | 103% | 100% | 102% | 100% | 103% | 95.6% | 94.6% | 89.6% | 104% | 106% | 108% | 102% | 98.4% | 98% | 101% | 106% | 87.3% | 92% | growth at 10 µM (SK-MEL-2): 104%; growth at 10 µM (HCC 2998): 101%; growth at 10 µM (HL-60(TB)): 99.7%; growth at 10 µM (MOLT-4): 101% |
| CC1=C(C(=O)OCc2ccccc2)C(c2ccc3c(c2)OCO3)NC(=O)N1 (racemic) | 104% | 97.9% | 98.1% | 89.8% | 99.1% | 101% | 103% | 96.1% | 102% | 96% | 97.4% | 80.2% | 107% | 116% | 89.2% | 99.8% | 97.8% | 92% | 83.1% | 101% | growth at 10 µM (SK-MEL-2): 101%; growth at 10 µM (HCC 2998): 116%; growth at 10 µM (HL-60(TB)): 97%; growth at 10 µM (MOLT-4): 104% |
| CC(=O)N1C(=S)NC(C)=C(C(=O)OC(C)C)C1c1ccc2c(c1)OCO2 (racemic) | 89.6% | 98.8% | 98% | 100% | 102% | 103% | 104% | 98.1% | 111% | 97.2% | 96.8% | 99.3% | 104% | 99.5% | 70.4% | 100% | 98.2% | 104% | 91.3% | 100% | growth at 10 µM (SK-MEL-2): 110%; growth at 10 µM (HCC 2998): 110%; growth at 10 µM (HL-60(TB)): 99.3%; growth at 10 µM (MOLT-4): 95.2% |
